Assay results published in ChEMBL document CHEMBL1138050, “Furan-2-ylmethylene thiazolidinediones as novel, potent, and selective inhibitors of phosphoinositide 3-kinase gamma” (J Med Chem, 2006).
Calls of active or inactive are those of the source. The rule behind the calls is not given here.

Legend:
[1] = biological target: Cyclin-dependent kinase 7/ cyclin H (Homo sapiens) (UniProt P51946+P50613); assay: Residual activity at human CDK7/CyclinH/MAT1 at 10 uM in presence of 10 uM ATP relative to control; format: protein-complex assay
In short: (§1)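 Panel of Ser/Thr and Tyr protein kinases, each tested with 10 µM compound in the presence of 10 µM ATP; activity expressed relative to control.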

[2] = biological target: Dual specificity mitogen-activated protein kinase kinase 7 (Homo sapiens) (UniProt O14733); assay: Residual activity at human MKK7-beta at 10 uM in presence of 10 uM ATP relative to control
In short: (§2)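 Single-concentration counter-screen across a panel of 80 Ser/Thr and Tyr protein kinases. Compound was tested at 10 µM with ATP at 10 µM. Activity remaining in each kinase is expressed relative to control.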

[3] = biological target: Ribosomal protein S6 kinase alpha-5 (Homo sapiens) (UniProt O75582); assay: Residual activity at human MSK1 at 10 uM in presence of 10 uM ATP relative to control; in short: as §2
[4] = biological target: Ribosomal protein S6 kinase beta-1 (Homo sapiens) (UniProt P23443); assay: Residual activity at human p70S6K at 10 uM in presence of 10 uM ATP relative to control; in short: as §2
[5] = biological target: cAMP-dependent protein kinase (PKA) (Homo sapiens) (UniProt P22694+P17612+P22612); assay: Residual activity at human PKA at 10 uM in presence of 10 uM ATP relative to control; format: protein assay; in short: as §2
[6] = biological target: Protein kinase C gamma type (Homo sapiens) (UniProt P05129); assay: Residual activity at human PKCgamma at 10 uM in presence of 10 uM ATP relative to control; in short: as §2
[7] = biological target: Tyrosine-protein kinase CSK (Homo sapiens) (UniProt P41240); assay: Residual activity at human CSK at 10 uM in presence of 10 uM ATP relative to control; in short: as §1
[8] = biological target: Proto-oncogene tyrosine-protein kinase Src (Homo sapiens) (UniProt P12931); assay: Residual activity at human cSRC at 10 uM in presence of 10 uM ATP relative to control; in short: as §2
[9] = biological target: Inhibitor of nuclear factor kappa-B kinase subunit alpha (Homo sapiens) (UniProt O15111); assay: Residual activity at human IKKalpha at 10 uM in presence of 10 uM ATP relative to control; in short: as §1
[10] = biological target: Mitogen-activated protein kinase 8 (Homo sapiens) (UniProt P45983); assay: Residual activity at human JNK1alpha1 at 10 uM in presence of 10 uM ATP relative to control; in short: as §2
[11] = biological target: Tyrosine-protein kinase Lck (Homo sapiens) (UniProt P06239); assay: Residual activity at human Lck at 10 uM in presence of 10 uM ATP relative to control; in short: as §2
[12] = biological target: Mitogen-activated protein kinase 1 (Homo sapiens) (UniProt P28482); assay: Residual activity at human MAPK1 at 10 uM in presence of 10 uM ATP relative to control; in short: as §2
[13] = biological target: Serine/threonine-protein kinase D2 (Homo sapiens) (UniProt Q9BZL6); assay: Residual activity at human PKD2 at 10 uM in presence of 10 uM ATP relative to control; in short: as §2
[14] = biological target: MAP kinase-activated protein kinase 5 (Homo sapiens) (UniProt Q8IW41); assay: Residual activity at human PRAK at 10 uM in presence of 10 uM ATP relative to control; in short: as §2
[15] = biological target: Serine/threonine-protein kinase N2 (Homo sapiens) (UniProt Q16513); assay: Residual activity at human PRK2 at 10 uM in presence of 10 uM ATP relative to control; in short: as §2
[16] = biological target: Rho-associated protein kinase 2 (Homo sapiens) (UniProt O75116); assay: Residual activity at human ROCK2 at 10 uM in presence of 10 uM ATP relative to control; in short: as §2
[17] = biological target: Serine/threonine-protein kinase Sgk1 (Homo sapiens) (UniProt O00141); assay: Residual activity at human SGK at 10 uM in presence of 10 uM ATP relative to control; in short: as §2
[18] = biological target: Tyrosine-protein kinase ZAP-70 (Homo sapiens) (UniProt P43403); assay: Residual activity at human ZAP70 at 10 uM in presence of 10 uM ATP relative to control; in short: as §2
[19] = biological target: Tyrosine-protein kinase ABL1 (Homo sapiens) (UniProt P00519); assay: Residual activity at human Abl at 10 uM in presence of 10 uM ATP relative to control; in short: as §1
Mast cell = assay: Inhibition of SCF-induced PKB/Akt phosphorylation in mouse mast cells at 10 uM; format: functional, cell-based
In short: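 Bone marrow mast cells from 4- to 8-week-old wild-type mice, derived ≥4 weeks in 20 ng/mL SCF plus 20 ng/mL IL-3 and confirmed c-kit+ by FACS. Cells at 2.5 × 10^6/mL starved 24 h without SCF/IL-3, preincubated 20 min with compound or 1% DMSO, stimulated 15 min at 37 °C with 20 ng/mL SCF. Fixed in 1.5% paraformaldehyde, permeabilized with 0.2% Triton X-100, phospho-Ser-473 Akt read by FACS.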

THP-1 = assay: Inhibition of MCP1-induced PKB/Akt phosphorylation in THP1 cells; format: functional, cell-based; conditions: Homo sapiens
In short: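 THP-1 monocytes starved 3 h in serum-free medium and pretreated with inhibitor or DMSO (15 min in methods; 20 min in figure legend). Stimulated with 100 nM MCP-1/CCL2 for 30 s, or with 50 ng/mL CSF-1 for 5 min. Phospho-Ser-473 and total Akt detected by Western blot and quantified.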

Monocyte = assay: Inhibition of MCP1-induced chemotaxis of mouse primary monocytes; format: functional, cell-based
In short: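 Cells were starved and pretreated with inhibitor or DMSO, then chemotaxis was induced with MCP-1 (10^-9 M). Primary mouse monocytes: 10^7 5-day bone-marrow-derived monocytes in medium with 0.5% BSA and compound, placed in the upper chamber of a 5 µm transwell. MCP-1 plus compound in the lower chamber. After 3 h at 37 °C, 5% CO2, cells in the lower chamber were counted. IC50.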

[20] = AUC in rat at 10 mg/kg, iv; format: ADME, organism-based; parameters: dose 10 mg/kg, route intravenous; conditions: plasma
In short: (§3)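 Rats given a single 10 mg/kg dose, intravenously or orally. The compound was given as its potassium salt, prepared with KOH in THF/water, for the in vivo work.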

[21] = Cmax in rat at 10 mg/kg, iv; format: ADME, organism-based; parameters: dose 10 mg/kg, route intravenous; conditions: in vivo; in short: as §3
[22] = Cmax in rat at 10 mg/kg, po; format: ADME, organism-based; parameters: dose 10 mg/kg, route oral; conditions: in vivo; in short: as §3
[23] = biological target: Phosphatidylinositol 4,5-bisphosphate 3-kinase catalytic subunit beta isoform (Homo sapiens, UniProt P42338); assay: Inhibition of human PI3Kbeta
[24] = biological target: Cytoplasmic tyrosine-protein kinase BMX (Homo sapiens) (UniProt P51813); assay: Residual activity at human Bmx at 10 uM in presence of 10 uM ATP relative to control; in short: as §1
[25] = biological target: Ca2+/calmodulin-dependent protein kinase II (CaM kinase II) (Rattus norvegicus) (UniProt P11275+P08413+P15791+P11730); assay: Residual activity at rat CaMK2 at 10 uM in presence of 10 uM ATP relative to control; format: protein assay

Inhibitor of nuclear factor kappa-B kinase subunit alpha (Homo sapiens), sequence (O15111 whole entry): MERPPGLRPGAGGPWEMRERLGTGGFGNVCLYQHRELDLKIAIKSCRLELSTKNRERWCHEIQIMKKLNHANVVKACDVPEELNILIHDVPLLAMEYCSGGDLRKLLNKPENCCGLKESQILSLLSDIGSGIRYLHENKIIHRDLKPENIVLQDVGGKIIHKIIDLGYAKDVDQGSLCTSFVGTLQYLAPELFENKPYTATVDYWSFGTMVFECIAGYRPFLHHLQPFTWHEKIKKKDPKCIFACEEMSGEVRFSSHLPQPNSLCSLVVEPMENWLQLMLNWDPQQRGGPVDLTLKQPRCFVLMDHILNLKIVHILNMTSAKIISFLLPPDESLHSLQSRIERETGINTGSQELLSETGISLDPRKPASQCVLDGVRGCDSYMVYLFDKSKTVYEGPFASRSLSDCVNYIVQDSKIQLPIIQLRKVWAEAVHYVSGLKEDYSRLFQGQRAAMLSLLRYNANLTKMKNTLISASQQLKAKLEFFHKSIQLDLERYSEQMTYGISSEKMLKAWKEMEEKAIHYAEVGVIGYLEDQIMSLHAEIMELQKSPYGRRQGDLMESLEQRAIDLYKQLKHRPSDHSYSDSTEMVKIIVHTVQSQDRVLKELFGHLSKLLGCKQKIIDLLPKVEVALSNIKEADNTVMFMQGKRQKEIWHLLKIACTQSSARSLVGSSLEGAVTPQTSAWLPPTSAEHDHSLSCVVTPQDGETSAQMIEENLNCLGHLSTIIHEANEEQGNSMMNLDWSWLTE
Serine/threonine-protein kinase Sgk1 (Homo sapiens), sequence (O00141 whole entry): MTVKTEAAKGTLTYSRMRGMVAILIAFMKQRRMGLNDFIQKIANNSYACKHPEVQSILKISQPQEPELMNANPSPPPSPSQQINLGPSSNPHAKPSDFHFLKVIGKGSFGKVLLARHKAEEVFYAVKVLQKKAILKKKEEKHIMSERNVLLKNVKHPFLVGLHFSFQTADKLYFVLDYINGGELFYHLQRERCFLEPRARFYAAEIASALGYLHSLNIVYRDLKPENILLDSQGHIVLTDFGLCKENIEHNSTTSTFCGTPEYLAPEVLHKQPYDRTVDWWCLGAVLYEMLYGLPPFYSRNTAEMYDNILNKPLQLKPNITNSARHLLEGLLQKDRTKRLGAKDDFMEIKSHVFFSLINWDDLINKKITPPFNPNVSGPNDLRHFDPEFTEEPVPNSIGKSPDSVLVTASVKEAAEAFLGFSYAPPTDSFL
Dual specificity mitogen-activated protein kinase kinase 7 (Homo sapiens), sequence (O14733 whole entry): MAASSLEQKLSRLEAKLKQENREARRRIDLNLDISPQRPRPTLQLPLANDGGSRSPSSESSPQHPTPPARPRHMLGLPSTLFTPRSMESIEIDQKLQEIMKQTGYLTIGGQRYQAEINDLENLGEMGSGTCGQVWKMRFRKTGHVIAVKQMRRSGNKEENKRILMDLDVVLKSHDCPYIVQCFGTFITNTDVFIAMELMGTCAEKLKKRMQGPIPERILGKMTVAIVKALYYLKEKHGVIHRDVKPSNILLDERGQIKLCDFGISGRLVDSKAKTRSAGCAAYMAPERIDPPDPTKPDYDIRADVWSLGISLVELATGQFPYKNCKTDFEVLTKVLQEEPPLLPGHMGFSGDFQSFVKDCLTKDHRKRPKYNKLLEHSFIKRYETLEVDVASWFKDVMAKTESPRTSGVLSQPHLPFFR
Mitogen-activated protein kinase 1 (Homo sapiens), sequence (P28482 whole entry): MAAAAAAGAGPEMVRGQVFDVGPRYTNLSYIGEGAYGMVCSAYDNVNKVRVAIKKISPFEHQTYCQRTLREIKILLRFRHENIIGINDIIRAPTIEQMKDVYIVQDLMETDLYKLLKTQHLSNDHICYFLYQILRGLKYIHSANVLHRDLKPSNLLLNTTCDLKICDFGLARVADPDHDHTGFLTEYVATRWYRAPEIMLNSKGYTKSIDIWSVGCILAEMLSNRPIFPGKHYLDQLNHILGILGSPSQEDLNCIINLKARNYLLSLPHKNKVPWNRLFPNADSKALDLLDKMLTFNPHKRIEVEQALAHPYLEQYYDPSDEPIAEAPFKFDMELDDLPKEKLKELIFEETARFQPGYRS
Serine/threonine-protein kinase D2 (Homo sapiens), sequence (Q9BZL6 whole entry): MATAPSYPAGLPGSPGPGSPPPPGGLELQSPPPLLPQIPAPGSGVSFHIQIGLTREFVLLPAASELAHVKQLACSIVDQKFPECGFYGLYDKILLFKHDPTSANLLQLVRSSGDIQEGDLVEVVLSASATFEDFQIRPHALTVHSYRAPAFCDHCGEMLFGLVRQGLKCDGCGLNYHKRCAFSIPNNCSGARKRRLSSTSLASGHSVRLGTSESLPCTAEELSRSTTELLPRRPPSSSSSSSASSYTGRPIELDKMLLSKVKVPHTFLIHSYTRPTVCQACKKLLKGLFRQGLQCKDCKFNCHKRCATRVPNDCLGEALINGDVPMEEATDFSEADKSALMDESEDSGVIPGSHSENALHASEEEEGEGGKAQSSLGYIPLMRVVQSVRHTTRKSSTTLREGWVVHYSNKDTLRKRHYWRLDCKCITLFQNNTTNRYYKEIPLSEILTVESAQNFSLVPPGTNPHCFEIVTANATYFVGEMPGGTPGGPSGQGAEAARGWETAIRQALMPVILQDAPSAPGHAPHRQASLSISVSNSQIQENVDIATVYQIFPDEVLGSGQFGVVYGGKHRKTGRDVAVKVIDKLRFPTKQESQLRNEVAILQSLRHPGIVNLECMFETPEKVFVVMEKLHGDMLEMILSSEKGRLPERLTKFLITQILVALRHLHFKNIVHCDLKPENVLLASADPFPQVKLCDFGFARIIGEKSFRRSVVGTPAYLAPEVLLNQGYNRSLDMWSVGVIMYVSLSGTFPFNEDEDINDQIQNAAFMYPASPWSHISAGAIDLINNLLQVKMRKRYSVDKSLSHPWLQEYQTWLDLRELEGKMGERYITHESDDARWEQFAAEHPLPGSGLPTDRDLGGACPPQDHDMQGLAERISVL
Tyrosine-protein kinase Lck (Homo sapiens), sequence (P06239 2-509 limits assumed): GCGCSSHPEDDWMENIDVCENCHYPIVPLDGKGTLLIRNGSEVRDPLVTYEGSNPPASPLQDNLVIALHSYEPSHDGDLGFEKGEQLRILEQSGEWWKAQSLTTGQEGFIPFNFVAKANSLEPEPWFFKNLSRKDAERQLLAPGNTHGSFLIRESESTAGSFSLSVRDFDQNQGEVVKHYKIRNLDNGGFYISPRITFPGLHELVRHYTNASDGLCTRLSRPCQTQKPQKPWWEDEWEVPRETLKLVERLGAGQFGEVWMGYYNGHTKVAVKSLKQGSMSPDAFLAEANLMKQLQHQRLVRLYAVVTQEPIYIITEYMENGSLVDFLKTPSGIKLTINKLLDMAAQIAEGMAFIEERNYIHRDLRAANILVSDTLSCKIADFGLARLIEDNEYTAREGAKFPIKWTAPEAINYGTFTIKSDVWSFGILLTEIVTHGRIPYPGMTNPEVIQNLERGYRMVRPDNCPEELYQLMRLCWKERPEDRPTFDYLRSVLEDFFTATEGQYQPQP
Tyrosine-protein kinase ZAP-70 (Homo sapiens), sequence (P43403 whole entry): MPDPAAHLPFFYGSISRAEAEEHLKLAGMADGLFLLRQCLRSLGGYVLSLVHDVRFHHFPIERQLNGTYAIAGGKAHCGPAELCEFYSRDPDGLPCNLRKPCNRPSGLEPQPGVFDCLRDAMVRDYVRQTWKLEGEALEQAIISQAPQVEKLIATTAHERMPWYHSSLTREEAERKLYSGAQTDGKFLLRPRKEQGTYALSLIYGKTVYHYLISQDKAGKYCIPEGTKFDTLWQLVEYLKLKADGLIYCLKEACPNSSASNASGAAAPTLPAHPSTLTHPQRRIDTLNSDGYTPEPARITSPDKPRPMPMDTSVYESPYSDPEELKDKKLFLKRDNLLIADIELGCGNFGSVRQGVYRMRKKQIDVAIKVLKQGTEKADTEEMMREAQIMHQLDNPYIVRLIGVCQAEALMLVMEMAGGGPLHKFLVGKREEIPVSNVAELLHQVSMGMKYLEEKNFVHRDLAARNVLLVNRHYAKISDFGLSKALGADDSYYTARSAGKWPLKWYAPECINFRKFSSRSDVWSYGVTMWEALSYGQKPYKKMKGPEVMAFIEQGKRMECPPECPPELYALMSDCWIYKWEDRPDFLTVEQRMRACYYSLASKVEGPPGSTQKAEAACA

## O=C1NC(=O)/C(=C/c2ccc(-c3ccc(F)cc3O)o2)S1
[1]
  Activity: 77%
[2]
  Activity: 2%
[3]
  Activity: 72%
[4]
  Activity: 190%
[5]
  Activity: 89%
[6]
  Activity: 107%
[7]
  Activity: 103%
[8]
  Activity: 66%
[9]
  Activity: 82%
[10]
  Activity: 97%
[11]
  Activity: 104%
[12]
  Activity: 103%
[13]
  Activity: 91%
[14]
  Activity: 95%
[15]
  Activity: 95%
[16]
  Activity: 90%
[17]
  Activity: 98%
[18]
  Activity: 159%
[19]
  Activity: 92%
Mast cell
  Activity: inactive
THP-1
  IC50: 0.4 µM
Monocyte
  IC50: 52 µM
[20]
  AUC: 4400 ng·h/mL
[21]
  Cmax: 11400 ng/mL
[22]
  Cmax: 309 ng/mL
[23]
  IC50: 20 µM
[24]
  Activity: 102%
[25]
  Activity: 97%
